Source: ChEMBL document CHEMBL4706580, “4-Amino-1,2,4-triazole-3-thione-derived Schiff bases as metallo-β-lactamase inhibitors” (Eur J Med Chem, 2020)
Each block holds one compound with its values, some of them ahead of it.

Legend:
[1] = Inhibition of beta-lactamase VIM-2 (unknown origin) expressed in Escherichia coli LZ2310 assessed as potentiation of cefoxitin antibacterial activity by measuring cefoxitin induced diameter of inhibition zone at 120 uM incubated for 18 hrs by disk diffusion method (reference value: 14 mm)
Method in brief: (§1)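 Efflux-deficient E. coli LZ2310 (NorE, MdfA, AcrA knocked out) carrying pLB-II with the cloned MBL gene. Mueller-Hinton, CLSI disk diffusion; antibiotic disks (30 µg cefoxitin for VIM-2, 10 µg ampicillin for VIM-4, 30 µg ceftazidime for NDM-1/IMP-1) loaded with inhibitor in DMSO (≤15 µL). Zone diameter after 18 h, 35 ± 1 °C; DMSO and 220 µg EDTA controls. Triplicate.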

[2] = Inhibition of beta-lactamase VIM-2 (unknown origin) expressed in Escherichia coli LZ2310 assessed as potentiation of cefoxitin antibacterial activity by measuring cefoxitin induced diameter of inhibition zone at 40 uM incubated for 18 hrs by disk diffusion method (reference value: 14 mm); method in brief: as §1
[3] = Inhibition of beta-lactamase CphA (unknown origin) expressed in Escherichia coli BL21(DE3) using imipenem as substrate by measuring substrate hydrolysis by spectrophotometric analysis
Method in brief: (§2)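 Enzyme 0.2–0.8 nM in 15 mM cacodylate pH 6.5, no added zinc, pre-incubated 30 min at 21 °C with inhibitor (100 μM screen). Imipenem substrate added from 10 mM stock; hydrolysis at 300 nm, 30 °C. Residual activity vs three uninhibited samples; Ki (1–100 μM inhibitor) by Hanes linearization, competitive model. Triplicate.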

[4] = Inhibition of beta-lactamase IMP-1 (unknown origin) expressed in Escherichia coli BL21(DE3) using imipenem as substrate by measuring substrate hydrolysis by spectrophotometric analysis
Method in brief: (§3)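 Purified enzyme (overproduced in E. coli BL21(DE3), pET-9a; ion-exchange and gel filtration), 1-70 nM final. Reporter substrate 150 μM imipenem, read at 300 nm, 30 °C, 50 mM HEPES pH 7.5. Single-point screen at 100 or 200 μM; Ki from v0/vi vs [I] (0.5–1,000 μM final) assuming competitive inhibition, or Dixon plot. Triplicate.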

[5] = Inhibition of beta-lactamase NDM-1 (unknown origin) expressed in Escherichia coli LZ2310 assessed as potentiation of ceftazidime antibacterial activity by measuring ceftazidime induced diameter of inhibition zone at 40 uM incubated for 18 hrs by disk diffusion method (reference value: 15 mm); method in brief: as §1
[6] = Inhibition of beta-lactamase NDM1 (unknown origin) expressed in Escherichia coli BL21(DE3) using cefotaxime/nitrocefin as substrate by measuring substrate hydrolysis by spectrophotometric analysis
Method in brief: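 His-tagged enzyme from E. coli BL21(DE3) pET-15b, affinity-purified, 1-70 nM final. Reporter substrate 120 μM cefotaxime (260 nm) or 100 μM nitrocefin (482 nm), 30 °C, 50 mM HEPES pH 7.5. Inhibitor 0.5–1,000 μM final; competitive Ki from v0/vi vs [I] slope or Dixon plot. Triplicate.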

[7] = Inhibition of beta-lactamase VIM2 (unknown origin) expressed in Escherichia coli BL21(DE3) using imipenem as substrate by measuring substrate hydrolysis by spectrophotometric analysis; method in brief: as §3
[8] = Inhibition of beta-lactamase VIM4 (unknown origin) expressed in Escherichia coli BL21(DE3) using imipenem as substrate by measuring substrate hydrolysis by spectrophotometric analysis; method in brief: as §3
[9] = Inhibition of beta-lactamase L1 (unknown origin) expressed in Escherichia coli BL21(DE3) using nitrocefin as substrate by measuring substrate hydrolysis preincubated for 30 mins by spectrophotometric analysis
Method in brief: (§4)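 Enzyme 0.2–0.8 nM in 25 mM HEPES pH 7.5 with 50 μM ZnCl2 final, pre-incubated 30 min at 21 °C with inhibitor (100 μM screen). Nitrocefin 100 μM final, read at 482 nm, 30 °C. Residual activity vs three uninhibited samples; Ki (1–100 μM inhibitor) from Hanes linearization, competitive model. Triplicate.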

[10] = Inhibition of beta-lactamase IMP-1 (unknown origin) expressed in Escherichia coli LZ2310 assessed as potentiation of ceftazidime antibacterial activity by measuring ceftazidime induced diameter of inhibition zone at 40 uM incubated for 18 hrs by disk diffusion method (reference value: 9 mm); method in brief: as §1
Escherichia coli [11] = assay: Synergistic antibacterial activity against NDM-1 producing Escherichia coli assessed as MIC of imipenem at 32 ug/ml by broth microdilution method; assay type: functional; details: dose 32 µg/ml
Escherichia coli [12] = assay: Synergistic antibacterial activity against NDM-1 producing Escherichia coli assessed as MIC of meropenem at 32 ug/ml by broth microdilution method; assay type: functional; details: dose 32 µg/ml
Escherichia coli [13] = assay: Synergistic antibacterial activity against NDM-1 producing Escherichia coli assessed as MIC of ceftazidime at 32 ug/ml by broth microdilution method; assay type: functional; details: dose 32 µg/ml
Escherichia coli [14] = assay: Synergistic antibacterial activity against NDM-1 producing Escherichia coli assessed ass MIC of ceftazidime/avibactam at 32 ug/ml by broth microdilution method; assay type: functional; details: dose 32 µg/ml
Method in brief: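 MIC of ceftazidime-avibactam (avibactam fixed at 4 µg/mL) by CLSI broth microdilution in Mueller-Hinton broth. Used the NDM-1-producing multidrug-resistant E. coli clinical isolate SI-001M at 5 × 10⁴ CFU/well, with and without inhibitor at a fixed 32 µg/ml. No colistin added. Triplicate determinations.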

Escherichia coli [15] = assay: Antibacterial activity against NDM-1 producing Escherichia coli in presence of colistin by broth microdilution method.; assay type: functional
[16] = target: Hydroxyacylglutathione hydrolase (Homo sapiens); assay: Inhibition of human Glyoxalase II expressed in Escherichia coli BL21 (DE3)
[17] = Inhibition of beta-lactamase VIM-2 (unknown origin) expressed in Escherichia coli XL-1 assessed as potentiation of cefoxitin antibacterial activity by measuring cefoxitin induced diameter of inhibition zone at 120 uM incubated for 18 hrs by disk diffusion method (reference value: 8 mm)
Method in brief: (§5)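 Wild-type efflux E. coli XL-1 Blue transformed with pLB-II-VIM-2. Mueller-Hinton disk diffusion per CLSI, 30 µg cefoxitin disks loaded with inhibitor dissolved in DMSO (≤15 µL). Growth-inhibition zone measured after 18 h at 35 ± 1 °C; DMSO negative and 220 µg EDTA positive controls. Triplicate.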

[18] = Inhibition of beta-lactamase VIM2 (unknown origin) expressed in Escherichia coli BL21(DE3) using imipenem as substrate by measuring substrate hydrolysis at 100 uM by spectrophotometric analysis; method in brief: as §3
[19] = Inhibition of beta-lactamase L1 (unknown origin) expressed in Escherichia coli BL21(DE3) using nitrocefin as substrate by measuring substrate hydrolysis at 100 uM preincubated for 30 mins by spectrophotometric analysis; method in brief: as §4
[20] = Inhibition of beta-lactamase VIM-2 (unknown origin) expressed in Escherichia coli LZ2310 assessed as potentiation of cefoxitin antibacterial activity by measuring cefoxitin induced diameter of inhibition zone at 80 uM incubated for 18 hrs by disk diffusion method (reference value: 14 mm); method in brief: as §1
[21] = Inhibition of beta-lactamase CphA (unknown origin) expressed in Escherichia coli BL21(DE3) using imipenem as substrate by measuring substrate hydrolysis at 100 uM by spectrophotometric analysis; method in brief: as §2
[22] = Inhibition of beta-lactamase IMP-1 (unknown origin) expressed in Escherichia coli BL21(DE3) using imipenem as substrate by measuring substrate hydrolysis at 100 uM by spectrophotometric analysis; method in brief: as §3
[23] = Inhibition of beta-lactamase VIM-2 (unknown origin) expressed in Escherichia coli XL-1 assessed as potentiation of cefoxitin antibacterial activity by measuring cefoxitin induced diameter of inhibition zone at 80 uM incubated for 18 hrs by disk diffusion method (reference value: 8 mm); method in brief: as §5
[24] = Inhibition of beta-lactamase NDM1 (unknown origin) expressed in Escherichia coli BL21(DE3) using cefotaxime/nitrocefin as substrate by measuring substrate hydrolysis at 50 uM by spectrophotometric analysis
[25] = Inhibition of beta-lactamase VIM4 (unknown origin) expressed in Escherichia coli BL21(DE3) using imipenem as substrate by measuring substrate hydrolysis at 100 uM by spectrophotometric analysis; method in brief: as §3

inhibition zone (IZ) [1]: 16 mm
inhibition zone (IZ) [2]: 14 mm
inhibition zone (IZ) [5]: 15 mm
inhibition zone (IZ) [10]: 9 mm
MIC (Escherichia coli [11]): 8 µg/mL
MIC (Escherichia coli [12]): 64 µg/mL
MIC (Escherichia coli [13]): > 256 µg/mL
MIC (Escherichia coli [14]): > 256 µg/mL
MIC (Escherichia coli [15]): > 256 µg/mL
IC50 [16]: 30 µM
SMILES: O=C(O)c1ccccc1/C=N/n1c(Cc2ccc3ccccc3c2)n[nH]c1=S
Ki [3]: 15 µM
Ki [4]: 34.4 µM
Ki [6]: 1.7 µM
Ki [7]: 2.4 µM
Ki [8]: 5 µM
Ki [9]: 0.5 µM

inhibition zone (IZ) [17]: 12 mm
inhibition [18]: 53%
inhibition [19]: 15%
SMILES: Oc1ccc(/C=N/n2c(-c3cccc(C(F)(F)F)c3)n[nH]c2=S)c(O)c1
Ki [4]: 66.2 µM
Ki [6]: 32.5 µM
Ki [8]: 3.5 µM

inhibition zone (IZ) [20]: 18 mm
inhibition [21]: 68%
inhibition [22]: 63%
inhibition zone (IZ) [23]: 15 mm
inhibition [24]: 39%
inhibition [25]: 65%
inhibition [19]: 55%
SMILES: Cc1ccccc1-c1n[nH]c(=S)n1/N=C/c1cccc(O)c1O
Ki [7]: 5.2 µM
